Reference: ChEMBL document CHEMBL4715682, “Potent trifluoromethoxy, trifluoromethylsulfonyl, trifluoromethylthio and pentafluorosulfanyl containing (1,3,4-oxadiazol-2-yl)benzamides against drug-resistant Gram-positive bacteria” (RSC Med Chem, 2020)
≈ marks a conversion by molar mass, not a printed value. Calls of active or inactive are those of the source. The calls are words filed in the database; no cut-off is given here.

Assays:
Assay type in all cases: functional
[1] = system: Staphylococcus aureus; assay: Antibacterial activity against Staphylococcus aureus ATCC 25923 assessed as inhibition of visible bacterial growth incubated for 18 to 20 hrs by CLSI method; details: time 18-20 hrs
In short: (§1)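 CLSI broth microdilution. Strains grown aerobically overnight on tryptic soy agar at 37 °C, adjusted to 0.5 McFarland and diluted in cation-adjusted Mueller–Hinton broth to about 5×10^5 CFU/mL. Compounds and control drugs serially diluted across the plate. Incubated aerobically at 37 °C for 18-20 h. MIC is the lowest concentration with no visible growth.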

[2] = system: Staphylococcus aureus; assay: Antibacterial activity against methicillin-resistant Staphylococcus aureus ATCC 33592 assessed as inhibition of visible bacterial growth incubated for 18 to 20 hrs by CLSI method; details: time 18-20 hrs; in short: as §1
[3] = system: Staphylococcus aureus; assay: Antibacterial activity against methicillin-resistant Staphylococcus aureus NRS484 assessed as inhibition of visible bacterial growth incubated for 18 to 20 hrs by CLSI method; details: time 18-20 hrs; in short: as §1
[4] = system: Streptococcus pneumoniae; assay: Antibacterial activity against cephalosporin-resistant Streptococcus pneumoniae ATCC 51916 assessed as inhibition of visible bacterial growth incubated for 18 to 20 hrs by CLSI method; details: time 18-20 hrs; in short: as §1
[5] = system: Streptococcus pneumoniae; assay: Antibacterial activity against […] Streptococcus pneumoniae ATCC 700677 assessed as inhibition of visible bacterial growth incubated for 18 to 20 hrs by CLSI method; details: time 18-20 hrs; in short: as §1
[6] = system: Enterococcus faecalis; assay: Antibacterial activity against vancomycin- resistant Enterococcus faecalis ATCC 51299 assessed as inhibition of visible bacterial growth incubated for 18 to 20 hrs by CLSI method; details: time 18-20 hrs; in short: as §1
[7] = system: Enterococcus faecalis; assay: Antibacterial activity against vancomycin- resistant Enterococcus faecalis ATCC 700221 assessed as inhibition of visible bacterial growth incubated for 18 to 20 hrs by CLSI method; details: time 18-20 hrs; in short: as §1
[8] = system: Listeria monocytogenes; assay: Antibacterial activity against Listeria monocytogenes ATCC 19111 assessed as inhibition of visible bacterial growth incubated for 18 to 20 hrs by CLSI method; details: time 18-20 hrs
In short: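 Broth microdilution per CLSI. Strains grown aerobically overnight on TSA at 37 °C, suspended to 0.5 McFarland, diluted in CAMHB to about 5×10^5 CFU/mL. Agents serially diluted across plate; aerobic incubation 37 °C for 18-20 h. MIC = lowest concentration completely preventing visible growth.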

[9] = system: Staphylococcus aureus; assay: Bactericidal activity against methicillin-resistant Staphylococcus aureus ATCC 33592 assessed as reduction in bacterial growth incubated for 18 hrs by CLSI method
[10] = system: Staphylococcus aureus; assay: Antibacterial activity against methicillin-resistant Staphylococcus aureus USA400 infected in mouse J774 cells assessed as log reduction in intracellular growth at 8 ug/ml incubated for 18 to 22 hrs; details: dose 8.0 µg/ml, time 18-22 hrs
In short: (§2)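 J774 murine macrophages grown in DMEM with 10% FBS at 37 °C, 5% CO2. Cells infected with MRSA USA400 at MOI about 10:1 for 1 h, then washed with gentamicin to remove extracellular bacteria. Agents added at 8 or 16 μg/mL in triplicate, with DMSO vehicle control, for 24 h. Cells lysed with 0.1% Triton-X, lysates plated on tryptic soy agar, and CFU counted after 18-22 h at 37 °C. Analysed by two-way ANOVA with Dunnett's test.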

[11] = system: Staphylococcus aureus; assay: Antibacterial activity against methicillin-resistant Staphylococcus aureus USA400 infected in mouse J774 cells assessed as log reduction in intracellular growth at 16 ug/ml incubated for 18 to 22 hrs; details: dose 16.0 µg/ml, time 18-22 hrs; in short: as §2

Row | Compound | MIC [1] [µg/mL] | MIC [2] [µg/mL] | MIC [3] [µg/mL] | MIC [4] [µg/mL] | MIC [5] [µg/mL] | MIC [6] [µg/mL] | MIC [7] [µg/mL] | MIC [8] [µg/mL] | MBC [9] [µg/mL] | Activity [10] | Activity [11]
1 | O=C(Nc1nnc(-c2cccs2)o1)c1ccc(F)cc1 | 32 (≈ 111 µM) | 32 (≈ 111 µM) |  |  |  |  |  |  |  |  | 
2 | O=C(Nc1nnc(-c2cccs2)o1)c1cccc(C(F)(F)F)n1 | 16 (≈ 47 µM) | 16 (≈ 47 µM) |  |  |  |  |  |  |  |  | 
3 | CN[C@H](CC(C)C)C(=O)N[C@H]1C(=O)N[C@@H](CC(N)=O)C(=O)N[C@H]2C(=O)N[C@H]3C(=O)N[C@H](C(=O)N[C@H](C(=O)O)c4cc(O)cc(O)c4-c4cc3ccc4O)[C@H](O)c3ccc(c(Cl)c3)Oc3cc2cc(c3O[C@@H]2O[C@H](CO)[C@@H](O)[C@H](O)[C@H]2O[C@H]2C[C@](C)(N)[C@H](O)[C@H](C)O2)Oc2ccc(cc2Cl)[C@H]1O [VANCOMYCIN] |  |  | > 2 | 0.5 (≈ 0.345 µM) | 1 (≈ 0.69 µM) | 32 (≈ 22.1 µM) | > 64 | 0.5 (≈ 0.345 µM) | 1 (≈ 0.69 µM) | inactive | inactive
